Assay results reported in ChEMBL document CHEMBL5316309, “Discovery of BAY-390, a Selective CNS Penetrant Chemical Probe as Transient Receptor Potential Ankyrin 1 (TRPA1) Antagonist” (J Med Chem, 2023).
Converted amounts (≈) assume the structure as drawn. The source made the active and inactive calls.

Key:
[1] = Mutagenecity in Salmonella typhimurium by Ames test; type: toxicity; conditions: salmonella sp.
[2] = Lipophilicity, logD of compound; type: physicochemical; conditions: octanol/water
[3] = Solubility of the compound in PBS buffer at pH 6.5; type: physicochemical
[4] = target: Transient receptor potential cation channel subfamily A member 1 (Homo sapiens, UniProt O75762); test: Antagonist activity at human wildtype TRPA1 channel expressed in CHO-K1 cells tagged with GCaMP6 by measuring calcium flux measured after […] by FLIPR tetra analysis; type: cell-based
Transient receptor potential cation channel subfamily A member 1, sequence (O75762 whole entry): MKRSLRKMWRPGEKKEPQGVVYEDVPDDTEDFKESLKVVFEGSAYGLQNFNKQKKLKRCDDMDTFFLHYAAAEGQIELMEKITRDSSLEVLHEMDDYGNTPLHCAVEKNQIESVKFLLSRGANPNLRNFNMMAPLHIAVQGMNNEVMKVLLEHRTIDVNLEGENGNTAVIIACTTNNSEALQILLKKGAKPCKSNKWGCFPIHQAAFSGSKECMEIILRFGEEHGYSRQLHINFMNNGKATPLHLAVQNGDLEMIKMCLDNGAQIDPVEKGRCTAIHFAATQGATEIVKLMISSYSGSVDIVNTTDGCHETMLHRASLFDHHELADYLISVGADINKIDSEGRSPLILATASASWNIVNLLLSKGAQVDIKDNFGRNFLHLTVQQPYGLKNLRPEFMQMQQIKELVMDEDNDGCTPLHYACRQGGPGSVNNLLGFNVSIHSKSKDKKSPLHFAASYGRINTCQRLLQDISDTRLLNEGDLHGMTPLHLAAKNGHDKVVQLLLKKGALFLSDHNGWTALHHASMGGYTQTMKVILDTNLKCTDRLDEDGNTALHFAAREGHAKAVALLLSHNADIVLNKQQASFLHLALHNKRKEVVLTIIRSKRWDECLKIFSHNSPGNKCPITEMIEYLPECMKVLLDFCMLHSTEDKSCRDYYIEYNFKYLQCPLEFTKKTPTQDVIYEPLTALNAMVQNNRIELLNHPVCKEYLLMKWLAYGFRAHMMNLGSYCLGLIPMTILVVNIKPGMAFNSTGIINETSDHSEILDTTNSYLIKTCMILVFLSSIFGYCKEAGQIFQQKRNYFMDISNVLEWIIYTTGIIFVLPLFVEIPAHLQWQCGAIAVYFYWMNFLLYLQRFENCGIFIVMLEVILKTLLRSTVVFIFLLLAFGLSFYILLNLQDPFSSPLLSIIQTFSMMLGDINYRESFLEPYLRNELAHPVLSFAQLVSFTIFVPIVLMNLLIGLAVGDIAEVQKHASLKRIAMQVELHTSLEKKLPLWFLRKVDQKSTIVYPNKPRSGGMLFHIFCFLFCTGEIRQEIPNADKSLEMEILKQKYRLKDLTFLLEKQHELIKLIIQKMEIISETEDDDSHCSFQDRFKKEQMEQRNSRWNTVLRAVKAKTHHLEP

[5] = Fraction unbound in human; type: ADME
[6] = Fraction unbound in mouse; type: ADME, organism-based; conditions: in vivo
[7] = Metabolic stability in rat hepatocytes; type: ADME, cell-based, Hepatocyte
[8] = Metabolic stability in rat blood assessed as clearance; type: ADME, tissue-based
[9] = Permeability form apical to basolateral side in human Caco2 cells; type: ADME, cell-based; conditions: caco-2
[10] = Efflux ratio of permeability in human Caco2 cells; type: ADME, cell-based; conditions: caco-2
[11] = Fraction unbound in Sprague-Dawley rat; type: ADME
Rattus norvegicus [12] = test: Protective activity in cinnamaldehyde induced nocifensive behaviour Sprague-Dawley rat model assessed as reduction in number of flinches treated with cinnamaldehyde followed compound addition at 3 to 30 mg/kg, po measured after 1 hr measured by Dunnert's post hoc test; type: functional, organism-based; conditions: dose 3-30 mg/kg
In short: (§1)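 Male Sprague Dawley rats, 175–200 g, dosed orally in 10% DMSO/40% Solutol/50% water 1 h before intraplantar injection of 50 μL cinnamaldehyde at 5 mM. Flinch number and licking duration scored blinded for 5 min. One-way ANOVA with Dunnett versus vehicle.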

Rattus norvegicus [13] = test: Protective activity in cinnamaldehyde induced nocifensive behaviour Sprague-Dawley rat model assessed as reduction in paw licking treated with cinnamaldehyde followed compound addition at 3 to 30 mg/kg, po measured after 1 hr measured by Dunnert's post hoc test; type: functional, organism-based; conditions: dose 3-30 mg/kg; in short: as §1
Plasma [14] = test: Free plasma concentration in cinnamaldehyde induced nocifensive behaviour Sprague-Dawley rat model treated with cinnamaldehyde followed compound addition at 3 to 30 mg/kg, po measured after 1 hr; type: functional; conditions: dose 3-30 mg/kg
In short: (§2)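 Free plasma level taken 1 h after oral dosing (3, 10, 30 mg/kg) in the rat intraplantar cinnamaldehyde nocifensive model.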

Plasma [15] = test: Free plasma concentration in cinnamaldehyde induced nocifensive behaviour Sprague-Dawley rat model at 10 mg/kg, po; type: functional; conditions: time 1 hrs; in short: as §2
Plasma [16] = test: Free plasma concentration in cinnamaldehyde induced nocifensive behaviour Sprague-Dawley rat model treated at 3 to 30 mg/kg, po for 1 hr followed by cinnamaldehyde addition; type: functional; conditions: dose 3-30 mg/kg; in short: as §2
Rattus norvegicus [17] = test: Reversal of complete Freund's adjuvant induced mechanical hyperalgesia in Sprague-Dawley rat assessed as paw withdrawal threshold treated with CFA for 24 hrs followed by compound addition at 3 to 30 mg/kg, po measured after 2 to 4 hrs by Dunnett's post hoc test; type: functional, organism-based; conditions: dose 3-30 mg/kg, time 2-4 hrs
In short: (§3)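 Male Sprague Dawley rats, 175–200 g, given intraplantar CFA in one hind paw. Oral dose once 24 h later in 10% DMSO/40% Solutol/50% water. Paw withdrawal threshold to pressure measured blinded on CFA and contralateral paws before CFA, at 24 h (predrug) and 2 and 4 h postdose. Two-way repeated-measures ANOVA, then Dunnett versus vehicle.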

Rattus norvegicus [18] = test: Anti-inflammatory activity in complete Freund's adjuvant induced mechanical hyperalgesia in Sprague-Dawley rat assessed as reduction of mechanical hyperalgesia treated with CFA for 24 hrs followed by compound addition at 10 to 30 mg/kg, po measured after 2 hrs by Dunnett's post hoc test; type: functional, organism-based; conditions: dose 10-30 mg/kg; in short: as §3
Rattus norvegicus [19] = test: Anti-inflammatory activity in complete Freund's adjuvant induced mechanical hyperalgesia in Sprague-Dawley rat assessed as reduction of mechanical hyperalgesia treated with CFA for 24 hrs followed by compound addition at 30 mg/kg, po measured after 4 hrs by Dunnett's post hoc test; type: functional, organism-based; in short: as §3
Plasma [20] = test: Free plasma concentration in cinnamaldehyde induced nocifensive behaviour Sprague-Dawley rat treated with CFA for 24 hrs followed by compound addition at 3 mg/kg, po measured after 4.5 hrs; type: functional
In short: (§4)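 Unbound plasma level taken 4.5 h after oral dosing (3, 10, 30 mg/kg), given 24 h after intraplantar CFA in rats.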

Plasma [21] = test: Free plasma concentration in cinnamaldehyde induced nocifensive behaviour Sprague-Dawley rat treated with CFA for 24 hrs followed by compound addition at 10 mg/kg, po measured after 4.5 hrs; type: functional; in short: as §4
Plasma [22] = test: Free plasma concentration in cinnamaldehyde induced nocifensive behaviour Sprague-Dawley rat treated with CFA for 24 hrs followed by compound addition at 30 mg/kg, po measured after 4.5 hrs; type: functional; in short: as §4
Rattus norvegicus [23] = test: Antiallodynic activity against spinal nerve ligation neuropathic pain Sprague-Dawley rat model assessed as reversal of mechanical allodynia administered at 90 mg/kg, po bid measured after 6 days post SNL surgery; type: functional, organism-based; conditions: time 6.0 day
Rattus norvegicus [24] = test: Antiallodynic activity against spinal nerve ligation neuropathic pain Sprague-Dawley rat model assessed as reversal of mechanical allodynia administered at 30 mg/kg, po bid for 10 days from day 15 to day 24 post SNL surgery; type: functional, organism-based; conditions: time <= 10.0 day
In short: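 Male Sprague Dawley rats, 100–120 g, had spinal nerve ligation under isoflurane. Oral dosing b.i.d. on days 15–24 post surgery in DMSO/Solutol/water 10/40/50 at 5 mL/kg; gabapentin 30 mg/kg q.d. as control. Von Frey up-and-down thresholds, blinded, on both hind paws at day 11 (baseline) and days 15, 18, 21, 24, 2 h after morning dose. Kruskal–Wallis with Dunn versus vehicle.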

Plasma [25] = test: Unbound plasma concentration in spinal nerve ligation neuropathic pain Sprague-Dawley rat model administered at 30 mg/kg, po bid for 10 days from day 15 to day 24 post SNL surgery measured after […] of last dose; type: functional; conditions: time 242.5 hrs
Plasma [26] = test: Unbound plasma concentration in spinal nerve ligation neuropathic pain Sprague-Dawley rat model administered at 90 mg/kg, po bid for 10 days from day 15 to day 24 post SNL surgery measured after […] of last dose; type: functional; conditions: time 242.5 hrs
[27] = Fraction unbound in guniea pig; type: ADME, Cavia porcellus; conditions: guinea pig
[28] = Unbound brain concentration in spinal nerve ligation neuropathic pain Sprague-Dawley rat model administered at 30 mg/kg, po bid for 10 days from day 15 to day 24 post SNL surgery measured after 2 to 8 hrs of last dose
[29] = Unbound brain concentration in spinal nerve ligation neuropathic pain Sprague-Dawley rat model administered at 90 mg/kg, po bid for 10 days from day 15 to day 24 post SNL surgery measured after 2 to 8 hrs of last dose

For O[C@]1(C(F)(F)F)CCCC[C@H]1Nc1ccc(F)cc1 [BAY-390], the Activity [1] was “Non-Toxic”, the logD [2] was 3 and the solubility [3] was 56 µg/mL (≈ 202 µM). The IC50 [4] was 35 nM, the fraction unbound [5] was 0.12 and the fraction unbound [6] was 0.081. For the same compound, the Stability [7] was “Stable”, the CL [8] was 40 mL/min/kg and the permeability [9] was 29.3 ×10⁻⁶ cm/s. The Ratio [10] was 0.6, the fraction unbound [11] was 0.06 and the Activity (Rattus norvegicus [12]) was “Active”. The Activity (Rattus norvegicus [13]) was “Active”, the “Cp(f)” value (Plasma [14]) was 10 nM and the “Cp(f)” value (Plasma [15]) was 35 nM. The “Cp(f)” value (Plasma [16]) was 115 nM, the Activity (Rattus norvegicus [17]) was “Active” and the Activity (Rattus norvegicus [18]) was “Active”. The Activity (Rattus norvegicus [19]) was “Active”, the “Cp(f)” value (Plasma [20]) was 7 nM and the “Cp(f)” value (Plasma [21]) was 10 nM. For the same compound, the “Cp(f)” value (Plasma [22]) was 103 nM, the Activity (Rattus norvegicus [23]) was “Active” and the Activity (Rattus norvegicus [24]) was “inactive”. For the same compound, the “Cp(f)” value (Plasma [25]) was 115 nM, the “Cp(f)” value (Plasma [26]) was 201 nM and the fraction unbound [27] was 0.097. It also gave an unbound brain concentration [28] of 33 nM and an unbound brain concentration [29] of 61 nM.
